The source of these data is ChEMBL document CHEMBL2086369, “Design, synthesis, and pharmacological characterization of indol-3-ylacetamides, indol-3-yloxoacetamides, and indol-3-ylcarboxamides: potent and selective CB2 cannabinoid receptor inverse agonists” (J Med Chem, 2012).

Structures are written as SMILES. Calls of active or inactive are those of the source. The rule behind the calls is not given here. Some results are limits rather than exact numbers.

Assay [1] deals with T1, Cannabinoid receptor 2 (Homo sapiens, UniProt P34972). Put plainly: Displacement of [3H]CP-55,940 from human recombinant CB2 receptor transfected in HEK cells. The format is cell-based, HEK293. For orientation: Loss of bound radioactivity is the signal in a displacement assay; it reports binding, not function.
T1 sequence (P34972 whole entry): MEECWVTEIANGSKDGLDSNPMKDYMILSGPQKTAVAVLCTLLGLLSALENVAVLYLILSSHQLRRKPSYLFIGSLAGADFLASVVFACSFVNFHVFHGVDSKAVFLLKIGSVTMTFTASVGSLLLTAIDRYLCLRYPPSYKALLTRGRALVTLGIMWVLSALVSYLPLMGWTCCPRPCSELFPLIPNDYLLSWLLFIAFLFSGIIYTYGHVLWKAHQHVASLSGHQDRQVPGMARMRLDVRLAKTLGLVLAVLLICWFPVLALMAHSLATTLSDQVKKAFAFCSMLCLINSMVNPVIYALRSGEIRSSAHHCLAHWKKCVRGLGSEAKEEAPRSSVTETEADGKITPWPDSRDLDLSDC
In the next assay the target is Cannabinoid receptor 1 (Homo sapiens, UniProt P21554). Put plainly: biochemical. Format: cell-based, HEK293.
Sequence of Cannabinoid receptor 1 (P21554 whole entry): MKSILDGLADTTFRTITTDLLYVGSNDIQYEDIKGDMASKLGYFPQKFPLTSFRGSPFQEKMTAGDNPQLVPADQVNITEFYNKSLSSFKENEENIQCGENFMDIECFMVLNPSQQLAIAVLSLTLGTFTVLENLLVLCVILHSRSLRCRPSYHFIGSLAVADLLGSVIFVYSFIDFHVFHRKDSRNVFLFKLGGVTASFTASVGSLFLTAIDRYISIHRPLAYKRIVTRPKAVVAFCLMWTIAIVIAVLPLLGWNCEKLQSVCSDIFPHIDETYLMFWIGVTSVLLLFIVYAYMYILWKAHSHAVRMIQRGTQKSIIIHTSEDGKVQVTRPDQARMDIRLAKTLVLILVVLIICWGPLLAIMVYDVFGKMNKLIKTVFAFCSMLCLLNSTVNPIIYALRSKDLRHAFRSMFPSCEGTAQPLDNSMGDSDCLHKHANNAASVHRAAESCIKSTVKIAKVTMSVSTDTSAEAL
For the next assay, the species on record is Homo sapiens. Put plainly: Selectivity index, ratio of Ki for human recombinant CB1 receptor to Ki for human recombinant CB2 receptor.
Assay [2] addresses T1, Cannabinoid receptor 2. Particulars: CHO, 1 uM.
The target in assay [3] is T1, Cannabinoid receptor 2. Particulars: CHO, 10 uM.
Assay [4] deals with T1, Cannabinoid receptor 2. Put plainly: Inverse agonist activity at human CB2 receptor expressed in CHO cells assessed as increase of forskolin-induced cAMP level at 1 uM by scintillation counting. Format: functional, cell-based. Summed up:
(§1)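 CHO cells expressing human CB2, trypsinized, 1 × 10⁶ cells per assay in HEPES-buffered saline with glucose, pH 7.4, 37 °C. Preincubated 10 min with 0.5 mM Ro 20-1724. Compound tested with 1 μM forskolin. Stopped with cold 6% TCA, ether-extracted, cAMP measured by [³H]cAMP competition binding to adrenal binding protein with scintillation counting. Given as % cAMP increase; means of ≥4 experiments in duplicate.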
In general terms: Cyclic AMP is a second messenger, typically raised through Gs and lowered through Gi signalling.

In assay [5] the target is T1, Cannabinoid receptor 2. Put plainly: Inverse agonist activity at human CB2 receptor expressed in CHO cells assessed as increase of forskolin-induced cAMP level at 10 uM by scintillation counting. The format is functional, cell-based. The gist of the method: as §1
Assay [6] deals with Mus musculus. The assay can be described thus: Antinociceptive activity in mouse assessed as reduction of formalin-induced nocifensive response at 1 mg/kg, ip administered 15 mins before formalin challenge measured for 0 to 7 mins in presence of CB2 agonist COR167. The format is functional, organism-based. More on the design: dose 1 mg/kg. Summed up:
(§2)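 Mice (n = 8−10 per group) got compound ip (1 or 3 mg/kg) or vehicle 15 min before formalin (1.25% in saline, 30 μL) into the dorsal hindpaw. Where used, COR167 (1 mg/kg, ip) was given 5 min before compound. Time spent licking plus elevating the paw was scored every 5 min over phase 1 (0−7 min) and phase 2 (15−60 min). Mean ± SEM; ANOVA with Dunnett's test.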

Assay [7] has as its system Mus musculus. The assay can be described thus: Antinociceptive activity in mouse assessed as reduction of formalin-induced nocifensive response at 1 to 3 mg/kg, ip administered 15 mins before formalin challenge measured for 0 to 7 mins. The format is functional, organism-based. The gist of the method:
as §2

The test system of assay [8] is Mus musculus. The assay can be described thus: Analgesic activity in ip dosed mouse assessed as reduction of formalin-induced inflammatory pain administered 15 mins before formalin challenge measured for 15 to 60 mins. The format is functional, organism-based. The gist of the method: as §2
For assay [9], the system named is Mus musculus. The assay can be described thus: Analgesic activity in mouse assessed as reduction of formalin-induced inflammatory pain at 1 mg/kg, ip administered 15 mins before formalin challenge measured for 15 to 60 mins in presence of CB2 agonist COR167. The format is functional, organism-based. Further details: dose 1 mg/kg. The gist of the method:
as §2

A word on the Ki: it is the dissociation constant of the complex between target and ligand, obtained from inhibition or displacement. As for `C=CCn1cc(CC(=O)NC23CC4CC(CC(C4)C2)C3)c2cc(Br)ccc21`, the Ki is 1090 nM at Cannabinoid receptor 2 [1] and greater than 10000 nM at Cannabinoid receptor 1. Besides, the Ratio Ki in the assay filed under Homo sapiens is greater than 9.

The term inhibition denotes the drop in the measured response relative to a control, in per cent. Turning to `CCCC(C)(C)c1ccc2c(c1)OC(C)(C)[C@@H]1CC=C(C)C[C@@H]21`, the figures for the inhibition at Cannabinoid receptor 2 [2] and on Cannabinoid receptor 2 [3] were 87% and 94%, respectively.

`C=CCn1cc(C(=O)C(=O)NC23CC4CC(CC(C4)C2)C3)c2cc(-c3ccccc3)ccc21`: the Ki stood at 25.4 nM at Cannabinoid receptor 2 [1] and 3920 nM on Cannabinoid receptor 1. For the same molecule, in the assay listed under Homo sapiens, the Ratio Ki came to 154.

Take `C=CCn1cc(CC(=O)NC23CC4CC(CC(C4)C2)C3)c2cc(-c3ccco3)ccc21`: the Ki on Cannabinoid receptor 2 [1] turned out to be 50 nM; on Cannabinoid receptor 1 it was 560 nM. Also, the Ratio Ki in the assay filed under Homo sapiens is 11.2.

With `C=CCn1cc(CC(=O)NC2CCCCCC2)c2cc(-c3ccco3)ccc21`, the figures for the Ki on Cannabinoid receptor 2 [1] and on Cannabinoid receptor 1 were 377 nM and greater than 10000 nM, respectively. For the same molecule, the Ratio Ki in the assay filed under Homo sapiens is greater than 26.

For `CCCCCn1cc(CC(=O)NC23CC4CC(CC(C4)C2)C3)c2cc(-c3ccco3)ccc21`, the Ki on Cannabinoid receptor 2 [1] worked out at 110 nM; at Cannabinoid receptor 1, 1660 nM. Besides, the Ratio Ki in the assay listed under Homo sapiens was 15.1.

On to `CCCCCn1cc(C(=O)NC23CC4CC(CC(C4)C2)C3)c2cc(-c3ccco3)ccc21`, for which the Ki on Cannabinoid receptor 2 [1] worked out at 2.48 nM; on Cannabinoid receptor 1, 342 nM. Besides, the Activity is 93% at Cannabinoid receptor 2 [4], 110% on Cannabinoid receptor 2 [5] and “Dose-dependent effect” with Mus musculus [8]. The result in the assay with Mus musculus [6], in the assay with Mus musculus [7] and in the assay with Mus musculus [9] was inactive. For the same molecule, in the assay filed under Homo sapiens, the Ratio Ki amounted to 138.

`C=CCn1cc(CC(=O)NC2CCCCC2)c2cc(OCc3cccc(OC)c3)ccc21`: the results for the Ki at Cannabinoid receptor 2 [1] and on Cannabinoid receptor 1 were 400 nM and greater than 10000 nM, respectively. Besides, the Ratio Ki in the assay listed under Homo sapiens is greater than 25.

As for `CCCCCn1cc(C(=O)C(=O)NC23CC4CC(CC(C4)C2)C3)c2cc(-c3ccco3)ccc21`, the Ki at Cannabinoid receptor 2 [1] came to 0.37 nM; on Cannabinoid receptor 1, 345 nM. For the same molecule, the Activity was 138% on Cannabinoid receptor 2 [4], 163% on Cannabinoid receptor 2 [5] and “Dose-dependent effect” in the assay with Mus musculus [8]. Further, the result in the assay on Mus musculus [6] and in the assay on Mus musculus [9] was Active. Moreover, the outcome in the assay with Mus musculus [7] was inactive. Also, the Ratio Ki in the assay filed under Homo sapiens was found to be 932.

As for `C=CCCn1cc(CC(=O)NC23CC4CC(CC(C4)C2)C3)c2cc(-c3ccccc3)ccc21`, the figures for the Ki on Cannabinoid receptor 2 [1] and at Cannabinoid receptor 1 were 17.8 nM and 1830 nM, respectively. The Ratio Ki in the assay filed under Homo sapiens turned out to be 103.

With `C=CCn1cc(C(=O)C(=O)NC23CC4CC(CC(C4)C2)C3)c2cc(-c3ccco3)ccc21`, the values for the Ki at Cannabinoid receptor 2 [1] and on Cannabinoid receptor 1 were 10.3 nM and 3620 nM, respectively. Also, the values for the Activity at Cannabinoid receptor 2 [4] and on Cannabinoid receptor 2 [5] were 62% and 75%, respectively. Besides, in the assay filed under Homo sapiens, the Ratio Ki amounted to 351.

On to `CCCCn1cc(CC(=O)NC23CC4CC(CC(C4)C2)C3)c2cc(-c3ccccc3)ccc21`, for which the Ki at Cannabinoid receptor 2 [1] was 20.5 nM; on Cannabinoid receptor 1, greater than 10000 nM. Besides, the Ratio Ki in the assay listed under Homo sapiens is greater than 487.

Regarding `CCCCCn1cc(C(=O)C(=O)NC2CCCCC2)c2cc(-c3ccccc3)ccc21`, the results for the Ki at Cannabinoid receptor 2 [1] and at Cannabinoid receptor 1 were 11.2 nM and greater than 10000 nM, respectively. Further, the Ratio Ki in the assay filed under Homo sapiens is greater than 892.

Turning to `CCCCCn1cc(C(=O)NC23CC4CC(CC(C4)C2)C3)c2cc(-c3cccs3)ccc21`, the Ki amounted to 6.37 nM at Cannabinoid receptor 2 [1] and 3620 nM on Cannabinoid receptor 1. For the same molecule, the Activity on Cannabinoid receptor 2 [4] amounted to 106%; at Cannabinoid receptor 2 [5], 135%. Moreover, the Ratio Ki in the assay filed under Homo sapiens was found to be 568.

Consider `CCCCCn1cc(C(=O)C(=O)NC23CC4CC(CC(C4)C2)C3)c2cc(-c3ccccc3)ccc21`, for which the figures for the Ki at Cannabinoid receptor 2 [1] and on Cannabinoid receptor 1 were 12.7 nM and greater than 10000 nM, respectively. Moreover, the results for the Activity at Cannabinoid receptor 2 [4] and on Cannabinoid receptor 2 [5] were 55% and 70%, respectively. In the assay listed under Homo sapiens, the Ratio Ki is greater than 787.

As to `CCCCCn1cc(CC(=O)NC23CC4CC(CC(C4)C2)C3)c2cc(-c3ccccc3)ccc21`, the results for the Ki on Cannabinoid receptor 2 [1] and on Cannabinoid receptor 1 were 70 nM and 2380 nM, respectively. Moreover, the Ratio Ki in the assay filed under Homo sapiens is 34.

Regarding `CCCn1cc(CC(=O)NC23CC4CC(CC(C4)C2)C3)c2cc(-c3ccccc3)ccc21`, the inhibition constant Ki at Cannabinoid receptor 2 [1] came to 11.8 nM; on Cannabinoid receptor 1, 1510 nM. Moreover, in the assay filed under Homo sapiens, the Ratio Ki was determined as 128.

As to `O=C(Cc1cn(Cc2ccccc2)c2ccc(-c3ccccc3)cc12)NC12CC3CC(CC(C3)C1)C2`, the Ki at Cannabinoid receptor 2 [1] is 189 nM; on Cannabinoid receptor 1, greater than 10000 nM. The Ratio Ki in the assay listed under Homo sapiens was greater than 52.

For the molecule `CCCCCn1cc(C(=O)NC23CC4CC(CC(C4)C2)C3)c2cc(-c3ccccc3)ccc21`, the figures for the Ki on Cannabinoid receptor 2 [1] and on Cannabinoid receptor 1 were 11.6 nM and 1050 nM, respectively. Moreover, the Ratio Ki in the assay listed under Homo sapiens was found to be 90.7.

Turning to `O=C(Cc1c[nH]c2ccc(-c3ccccc3)cc12)NC12CC3CC(CC(C3)C1)C2`, the Ki on Cannabinoid receptor 2 [1] was 70.8 nM; on Cannabinoid receptor 1 it was greater than 10000 nM. Besides, in the assay listed under Homo sapiens, the Ratio Ki is greater than 141.

Consider `CCCCCn1cc(C(=O)NC23CC4CC(CC(C4)C2)C3)c2ccc(-c3ccccc3)cc21`, for which the inhibition constant Ki at Cannabinoid receptor 2 [1] was 3.52 nM; on Cannabinoid receptor 1, 2.03 nM. The Ratio Ki in the assay listed under Homo sapiens is 0.6.

As to `C=CCn1cc(C(=O)NC23CC4CC(CC(C4)C2)C3)c2cc(-c3ccccc3)ccc21`, the Ki was found to be 1.82 nM at Cannabinoid receptor 2 [1] and 48.2 nM at Cannabinoid receptor 1. Also, the Ratio Ki in the assay listed under Homo sapiens was 26.5.

`Cn1cc(CC(=O)NC23CC4CC(CC(C4)C2)C3)c2cc(-c3ccccc3)ccc21`: the Ki on Cannabinoid receptor 2 [1] is 98 nM; at Cannabinoid receptor 1, 488 nM. The Ratio Ki in the assay listed under Homo sapiens came out at 5.

Turning to `C=CCn1cc(CC(=O)NC23CC4CC(CC(C4)C2)C3)c2cc(-c3ccccc3)ccc21`, the Ki at Cannabinoid receptor 2 [1] was found to be 50 nM; on Cannabinoid receptor 1, 530 nM. Further, the Activity is 67% on Cannabinoid receptor 2 [4] and 88% at Cannabinoid receptor 2 [5]. In addition, the Ratio Ki in the assay filed under Homo sapiens is 10.6.

As for `CCn1cc(CC(=O)NC23CC4CC(CC(C4)C2)C3)c2cc(-c3ccccc3)ccc21`, the Ki is 67 nM at Cannabinoid receptor 2 [1] and 698 nM on Cannabinoid receptor 1. In the assay filed under Homo sapiens, the Ratio Ki stood at 10.4.

As to `C=CCn1cc(C(=O)NC23CC4CC(CC(C4)C2)C3)c2cc(-c3ccc(O)cc3)ccc21`, the Ki is 22.2 nM on Cannabinoid receptor 2 [1] and greater than 10000 nM at Cannabinoid receptor 1. The Activity came out at 51% on Cannabinoid receptor 2 [4] and 68% at Cannabinoid receptor 2 [5]. Besides, the Ratio Ki in the assay filed under Homo sapiens is greater than 450.

For `CCCCCn1cc(CC(=O)NC23CC4CC(CC(C4)C2)C3)c2cc(Br)ccc21`, the Ki on Cannabinoid receptor 2 [1] was determined as 170 nM; at Cannabinoid receptor 1, 5510 nM. Moreover, in the assay filed under Homo sapiens, the Ratio Ki is 32.4.

`CCCCCn1cc(C(=O)NC23CC4CC(CC(C4)C2)C3)c(=O)c2cc(-c3ccco3)ccc21` registered a Ki on Cannabinoid receptor 1 greater than 10000 nM.

For `C=CCn1cc(C(=O)NC23CC4CC(CC(C4)C2)C3)c2cc(-c3ccco3)ccc21`, the Ki on Cannabinoid receptor 2 [1] was 5.73 nM; on Cannabinoid receptor 1, 2790 nM. The Ratio Ki in the assay filed under Homo sapiens is 488.
